ChEMBL document CHEMBL5303300, “EUbOPEN Chemogenomics Library - Multiplex” (2023)
Where “and” joins values, the source holds several entries; their conditions need not be identical. Identical values can stand only once.

How the values were obtained:
Assay type in all cases: toxicity, cell-based
HEK-293T = assay: Multiplex assay against HEK293T; details: human, number of replicates 2
Outline: (§1)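 Hoechst33342, BioTracker Green Microtubule Cytoskeleton Dye, MitoTracker Red and Annexin V Alexa Fluor 680 were added to live cells at seeding, and imaging on a CQ1 microscope at 37°C and 5% CO2 followed compound addition. Gating by CellPathfinder machine learning separated cells into Hoechst high-intensity objects or normal cells, then normal cells into healthy, pyknosed or fragmented nuclei, then pyknosed cells into mitotic or apoptotic. Per cents of healthy-nucleus cells are reported for the tubulin, mitochondrial-mass and membrane-permeability phenotypes.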

U2OS = assay: Multiplex assay against U2OS; details: human, number of replicates 2; outline: as §1
Fibroblast = assay: Multiplex assay against human fibroblast; details: number of replicates 2; outline: as §1
[1] = 12 h, 1 µM, compound concentration 1 uM
[2] = 12 h, 10 µM, compound concentration 10 uM
[3] = 24 h, 1 µM, compound concentration 1 uM
[4] = 24 h, 10 µM, compound concentration 10 uM
[5] = 48 h, 1 µM, compound concentration 1 uM
[6] = 48 h, 10 µM, compound concentration 10 uM

## O=C1CCCN1CCNc1nc(Nc2ccc(Cl)c(Cl)c2)ncc1C(F)(F)F
HEK-293T; [1]
  Population Apoptotic (%): 57% and 53%
  Population Fragmented Nuclei (%): 5% and 3%
  Population Healthy Nuclei (%): 80% and 83%
  Population Hoechst High Intensity Objects (%): 9%
  Population Membrane Permeable-Phenotype (%): 3% and 1%
  Population Mitochondria Different-Phenotype (%): 26% and 20%
  Population Mitotic Cells (%): 42% and 46%
  Population Normal (%): 90%
  Population Pyknosed Nuclei (%): 13%
  Population Tubulin-Different-Phenotype (%): 60% and 61%
  Total Cell Count: 624 and 889
HEK-293T; [2]
  Population Apoptotic (%): 57% and 62%
  Population Fragmented Nuclei (%): 3% and 5%
  Population Healthy Nuclei (%): 76%
  Population Hoechst High Intensity Objects (%): 11% and 7%
  Population Membrane Permeable-Phenotype (%): 5% and 4%
  Population Mitochondria Different-Phenotype (%): 30% and 21%
  Population Mitotic Cells (%): 42% and 37%
  Population Normal (%): 88% and 92%
  Population Pyknosed Nuclei (%): 19% and 18%
  Population Tubulin-Different-Phenotype (%): 67% and 66%
  Total Cell Count: 488 and 473
HEK-293T; [3]
  Population Apoptotic (%): 57% and 53%
  Population Fragmented Nuclei (%): 9% and 7%
  Population Healthy Nuclei (%): 80% and 81%
  Population Hoechst High Intensity Objects (%): 8% and 9%
  Population Membrane Permeable-Phenotype (%): 2% and 1%
  Population Mitochondria Different-Phenotype (%): 5% and 4%
  Population Mitotic Cells (%): 42% and 46%
  Population Normal (%): 91% and 90%
  Population Pyknosed Nuclei (%): 10%
  Population Tubulin-Different-Phenotype (%): 32% and 31%
  Total Cell Count: 951 and 1356
HEK-293T; [4]
  Population Apoptotic (%): 56% and 71%
  Population Fragmented Nuclei (%): 7% and 5%
  Population Healthy Nuclei (%): 78% and 79%
  Population Hoechst High Intensity Objects (%): 8% and 7%
  Population Membrane Permeable-Phenotype (%): 5% and 3%
  Population Mitochondria Different-Phenotype (%): 13% and 8%
  Population Mitotic Cells (%): 43% and 28%
  Population Normal (%): 91% and 92%
  Population Pyknosed Nuclei (%): 13% and 15%
  Population Tubulin-Different-Phenotype (%): 39% and 36%
  Total Cell Count: 751 and 650
HEK-293T; [5]
  Population Apoptotic (%): 17% and 24%
  Population Fragmented Nuclei (%): 14% and 12%
  Population Healthy Nuclei (%): 82% and 83%
  Population Hoechst High Intensity Objects (%): 10% and 12%
  Population Membrane Permeable-Phenotype (%): 6% and 2%
  Population Mitochondria Different-Phenotype (%): 0%
  Population Mitotic Cells (%): 82% and 75%
  Population Normal (%): 89% and 87%
  Population Pyknosed Nuclei (%): 3%
  Population Tubulin-Different-Phenotype (%): 14% and 17%
  Total Cell Count: 2336 and 2853
HEK-293T; [6]
  Population Apoptotic (%): 23% and 27%
  Population Fragmented Nuclei (%): 11% and 9%
  Population Healthy Nuclei (%): 83% and 86%
  Population Hoechst High Intensity Objects (%): 8% and 5%
  Population Membrane Permeable-Phenotype (%): 5% and 4%
  Population Mitochondria Different-Phenotype (%): 2% and 3%
  Population Mitotic Cells (%): 76% and 72%
  Population Normal (%): 91% and 94%
  Population Pyknosed Nuclei (%): 5% and 4%
  Population Tubulin-Different-Phenotype (%): 16% and 28%
  Total Cell Count: 1562 and 1106
U2OS; [1]
  Population Apoptotic (%): 50% and 68%
  Population Fragmented Nuclei (%): 5% and 3%
  Population Healthy Nuclei (%): 70% and 91%
  Population Hoechst High Intensity Objects (%): 0%
  Population Membrane Permeable-Phenotype (%): 0% and 3%
  Population Mitochondria Different-Phenotype (%): 0% and 1%
  Population Mitotic Cells (%): 50% and 31%
  Population Normal (%): 100%
  Population Tubulin-Different-Phenotype (%): 91% and 81%
U2OS; [2]
  Population Apoptotic (%): 100% and 57%
  Population Healthy Nuclei (%): 73% and 80%
  Population Hoechst High Intensity Objects (%): 0%
  Population Membrane Permeable-Phenotype (%): 7% and 5%
  Population Mitochondria Different-Phenotype (%): 7% and 0%
  Population Normal (%): 100% and 99%
  Population Pyknosed Nuclei (%): 5% and 13%
  Population Tubulin-Different-Phenotype (%): 64% and 50%
U2OS; [3]
  Population Apoptotic (%): 100% and 73%
  Population Fragmented Nuclei (%): 0% and 3%
  Population Healthy Nuclei (%): 90%
  Population Hoechst High Intensity Objects (%): 0%
  Population Membrane Permeable-Phenotype (%): 0% and 2%
  Population Mitochondria Different-Phenotype (%): 0%
  Population Normal (%): 100%
  Population Pyknosed Nuclei (%): 9% and 5%
  Population Tubulin-Different-Phenotype (%): 96% and 79%
U2OS; [4]
  Population Apoptotic (%): 70% and 80%
  Population Healthy Nuclei (%): 86% and 70%
  Population Hoechst High Intensity Objects (%): 0%
  Population Membrane Permeable-Phenotype (%): 3%
  Population Mitochondria Different-Phenotype (%): 1% and 0%
  Population Mitotic Cells (%): 29% and 20%
  Population Normal (%): 100%
  Population Pyknosed Nuclei (%): 10% and 12%
  Population Tubulin-Different-Phenotype (%): 57% and 35%
U2OS; [5]
  Population Apoptotic (%): 71% and 84%
  Population Fragmented Nuclei (%): 8% and 3%
  Population Healthy Nuclei (%): 79% and 92%
  Population Hoechst High Intensity Objects (%): 0%
  Population Membrane Permeable-Phenotype (%): 0% and 1%
  Population Mitochondria Different-Phenotype (%): 2% and 0%
  Population Mitotic Cells (%): 28% and 15%
  Population Normal (%): 100%
  Population Pyknosed Nuclei (%): 12% and 4%
  Population Tubulin-Different-Phenotype (%): 95% and 87%
U2OS; [6]
  Population Apoptotic (%): 86% and 75%
  Population Fragmented Nuclei (%): 5% and 6%
  Population Healthy Nuclei (%): 79% and 76%
  Population Hoechst High Intensity Objects (%): 0%
  Population Membrane Permeable-Phenotype (%): 4% and 2%
  Population Mitochondria Different-Phenotype (%): 0% and 2%
  Population Mitotic Cells (%): 13% and 25%
  Population Normal (%): 99% and 100%
  Population Pyknosed Nuclei (%): 14% and 17%
  Population Tubulin-Different-Phenotype (%): 67% and 47%
Fibroblast; [1]
  Population Apoptotic (%): 38% and 28%
  Population Fragmented Nuclei (%): 10% and 8%
  Population Healthy Nuclei (%): 76% and 68%
  Population Hoechst High Intensity Objects (%): 0%
  Population Membrane Permeable-Phenotype (%): 2% and 1%
  Population Mitochondria Different-Phenotype (%): 1%
  Population Mitotic Cells (%): 61% and 71%
  Population Normal (%): 100%
  Population Pyknosed Nuclei (%): 13% and 22%
  Population Tubulin-Different-Phenotype (%): 12% and 9%
  Total Cell Count: 233 and 219
Fibroblast; [2]
  Population Apoptotic (%): 52% and 36%
  Population Fragmented Nuclei (%): 6% and 15%
  Population Healthy Nuclei (%): 40% and 52%
  Population Hoechst High Intensity Objects (%): 0%
  Population Membrane Permeable-Phenotype (%): 19% and 26%
  Population Mitochondria Different-Phenotype (%): 1% and 4%
  Population Mitotic Cells (%): 47% and 63%
  Population Normal (%): 100%
  Population Pyknosed Nuclei (%): 52% and 32%
  Population Tubulin-Different-Phenotype (%): 35% and 50%
  Total Cell Count: 138 and 193
Fibroblast; [3]
  Population Apoptotic (%): 54% and 41%
  Population Fragmented Nuclei (%): 8% and 6%
  Population Healthy Nuclei (%): 76% and 70%
  Population Hoechst High Intensity Objects (%): 0%
  Population Membrane Permeable-Phenotype (%): 5%
  Population Mitochondria Different-Phenotype (%): 1% and 0%
  Population Mitotic Cells (%): 45% and 58%
  Population Normal (%): 100%
  Population Pyknosed Nuclei (%): 14% and 22%
  Population Tubulin-Different-Phenotype (%): 14% and 9%
  Total Cell Count: 234 and 227
Fibroblast; [4]
  Population Apoptotic (%): 70% and 60%
  Population Fragmented Nuclei (%): 6% and 15%
  Population Healthy Nuclei (%): 44% and 50%
  Population Hoechst High Intensity Objects (%): 0%
  Population Membrane Permeable-Phenotype (%): 16% and 14%
  Population Mitochondria Different-Phenotype (%): 3% and 5%
  Population Mitotic Cells (%): 29% and 39%
  Population Normal (%): 99% and 100%
  Population Pyknosed Nuclei (%): 48% and 34%
  Population Tubulin-Different-Phenotype (%): 53% and 50%
  Total Cell Count: 135 and 198
Fibroblast; [5]
  Population Apoptotic (%): 82% and 66%
  Population Fragmented Nuclei (%): 13% and 11%
  Population Healthy Nuclei (%): 73% and 72%
  Population Hoechst High Intensity Objects (%): 0%
  Population Membrane Permeable-Phenotype (%): 2% and 1%
  Population Mitochondria Different-Phenotype (%): 0%
  Population Mitotic Cells (%): 17% and 33%
  Population Normal (%): 100% and 99%
  Population Pyknosed Nuclei (%): 12% and 15%
  Population Tubulin-Different-Phenotype (%): 11% and 6%
  Total Cell Count: 230 and 215
Fibroblast; [6]
  Population Apoptotic (%): 89% and 74%
  Population Fragmented Nuclei (%): 9% and 17%
  Population Healthy Nuclei (%): 52% and 53%
  Population Hoechst High Intensity Objects (%): 0%
  Population Membrane Permeable-Phenotype (%): 21% and 12%
  Population Mitochondria Different-Phenotype (%): 0% and 2%
  Population Mitotic Cells (%): 10% and 25%
  Population Normal (%): 99% and 100%
  Population Pyknosed Nuclei (%): 37% and 28%
  Population Tubulin-Different-Phenotype (%): 40% and 31%
  Total Cell Count: 124 and 180
